Measured values from ChEMBL document CHEMBL1122545, “N2-(4-Substituted-2,6-dichlorophenyl)-N1,N1-dimethylformamidines as antihypertensive and diuretic agents” (J Med Chem, 1984).
Values joined by “and” are separate entries in the source; they are usually repeats but may differ in a detail not shown here. Identical values can stand only once.

How the values were obtained:
Canis familiaris [1] = experiment: Antihypertensive activity in renal hypertensive dogs and fall in heart rate(HR) was reported at a time duration of 3 hour after peroral administration of 0.1 mg/kg; type: functional, Canis lupus familiaris; conditions: route oral
Method in brief: (§1)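 Chronic phase two kidney-one clip Goldblatt renal hypertensive dogs from a standing colony, habituated to the procedure, dosed orally. Arterial blood pressure and heart rate taken by arterial puncture before dosing and repeated at 1, 3 and 5 h after dosing over a 6-h postdosing interval. Maximal falls in MABP and HR recorded.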

Canis familiaris [2] = experiment: Antihypertensive activity in renal hypertensive dogs and maximal fall in mean arterial blood pressure (MABP) was reported at a time duration of 0 hour after peroral administration of 0.2 mg/Kg.; type: functional, Canis lupus familiaris, Artery; method in brief: as §1
Canis familiaris [3] = experiment: Antihypertensive activity in renal hypertensive dogs and fall in heart rate(HR) was reported at a time duration of 1 hour after peroral administration of 0.2 mg/kg.; type: functional, Canis lupus familiaris; conditions: route oral; method in brief: as §1
Canis familiaris [4] = experiment: Antihypertensive activity in renal hypertensive dogs and maximal fall in mean arterial blood pressure (MABP) was reported at a time duration of 3 hour after peroral administration of 0.3 mg/Kg.; type: functional, Canis lupus familiaris, Artery; method in brief: as §1
Canis familiaris [5] = experiment: Antihypertensive activity in renal hypertensive dogs and maximal fall in mean arterial blood pressure (MABP) was reported at a time duration of 5 hour after peroral administration of 0.3 mg/Kg; type: functional, Canis lupus familiaris, Artery
Method in brief: (§2)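 Chronic-phase two kidney-one clip Goldblatt renal hypertensive dogs from a standing colony, habituated to the procedure. Mean arterial pressure and heart rate taken by direct arterial puncture before dosing and again 1, 3 and 5 h after oral dosing; maximal fall recorded over the 6-h postdosing interval.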

Canis familiaris [6] = experiment: Antihypertensive activity in renal hypertensive dogs and maximal fall in mean arterial blood pressure (MABP) was reported at a time duration of 5 hour after peroral administration of 0.2 mg/Kg.; type: functional, Canis lupus familiaris, Artery; method in brief: as §1
Canis familiaris [7] = experiment: Antihypertensive activity in renal hypertensive dogs and maximal fall in mean arterial blood pressure (MABP) was reported at a time duration of 0 hour after peroral administration of 0.1 mg/Kg; type: functional, Canis lupus familiaris, Artery; method in brief: as §1
Canis familiaris [8] = experiment: Antihypertensive activity in renal hypertensive dogs and maximal fall in mean arterial blood pressure (MABP) was reported at a time duration of 1 hour after peroral administration of 1.0 mg/Kg.; type: functional, Canis lupus familiaris, Artery; method in brief: as §1
Canis familiaris [9] = experiment: Antihypertensive activity in renal hypertensive dogs and maximal fall in mean arterial blood pressure (MABP) was reported at a time duration of 3 hour after peroral administration of 1.0 mg/Kg.
Rattus norvegicus [10] = experiment: Antihypertensive activity determined as heart rate in SH rats, was reported at a dose of 100 mg/Kg; type: functional
Method in brief: (§3)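 Male SH rats (Okamoto strain), 16 weeks old, dosed orally by gavage with compound dispersed in 3% starch in normal saline at 2 mL/kg. Oral normal saline load, then individual metabolism cages; 0-5 h urine collected, Na+ and K+ measured by flame photometry. Rats redosed at 24 h without the saline load. MABP and HR taken by femoral arterial puncture under local anesthetic 4 h after the second dose.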

Canis familiaris [11] = experiment: Antihypertensive activity in renal hypertensive dogs and fall in heart rate(HR) was reported at a time duration of 1 hour after peroral administration of 0.1 mg/kg.; type: functional, Canis lupus familiaris; conditions: route oral; method in brief: as §1
Rattus norvegicus [12] = experiment: Diuretic activity was determined expressed as volume of urine excreted in mL was reported at a dose of 100 mg/Kg; type: ADME, organism-based; conditions: in vivo; method in brief: as §3
Canis familiaris [13] = experiment: Antihypertensive activity in renal hypertensive dogs and fall in heart rate(HR) was reported at a time duration of 3 hour after peroral administration of 0.3 mg/Kg.; type: functional, Canis lupus familiaris; method in brief: as §1
Canis familiaris [14] = experiment: Antihypertensive activity in renal hypertensive dogs and fall in heart rate(HR) was reported at a time duration of 3 hour after peroral administration of 0.2 mg/Kg.; type: functional, Canis lupus familiaris; method in brief: as §1
Canis familiaris [15] = experiment: Antihypertensive activity in renal hypertensive dogs and fall in heart rate(HR) was reported at a time duration of 0 hour after peroral administration of 1.0 mg/Kg.; type: functional, Canis lupus familiaris; method in brief: as §1
Rattus norvegicus [16] = experiment: Antihypertensive activity in SH rats, and mean arterial blood pressure was reported at a dose of 100 mg/Kg; type: functional, Artery; method in brief: as §3
Rattus norvegicus [17] = experiment: […] activity expressed as Na+(sodium) excreted in milli equivalents was reported for a duration of 5 hours after administration of a dose of 100 mg/Kg; type: ADME, organism-based, Urine; conditions: in vivo; method in brief: as §3
Canis familiaris [18] = experiment: Antihypertensive activity in renal hypertensive dogs and fall in heart rate(HR) was reported at a time duration of 1 hour after peroral administration of 1.0 mg/Kg.; type: functional, Canis lupus familiaris; method in brief: as §1
Canis familiaris [19] = experiment: Antihypertensive activity in renal hypertensive dogs and maximal fall in mean arterial blood pressure (MABP) was reported at a time duration of 3 hour after peroral administration of 0.2 mg/Kg.; type: functional, Canis lupus familiaris, Artery; method in brief: as §1
Canis familiaris [20] = experiment: Antihypertensive activity in renal hypertensive dogs and fall in heart rate(HR) was reported at a time duration of 5 hour after peroral administration of 0.3 mg/Kg.; type: functional, Canis lupus familiaris; method in brief: as §1
Rattus norvegicus [21] = experiment: […] activity expressed as K(+) (potassium) excreted in milli equivalents was reported for a duration of 5 hours after administration of a dose of 100 mg/Kg.; type: ADME, organism-based, Urine; conditions: in vivo; method in brief: as §3
Canis familiaris [22] = experiment: Antihypertensive activity in renal hypertensive dogs and fall in heart rate(HR) was reported at a time duration of 5 hour after peroral administration of 0.1 mg/Kg; type: functional, Canis lupus familiaris; method in brief: as §1
Canis familiaris [23] = experiment: Antihypertensive activity in renal hypertensive dogs and fall in heart rate(HR) was reported at a time duration of 0 hour after peroral administration of 0.1 mg/Kg.; type: functional, Canis lupus familiaris; method in brief: as §1
Canis familiaris [24] = experiment: Antihypertensive activity in renal hypertensive dogs and maximal fall in mean arterial blood pressure (MABP) was reported at a time duration of 0 hour after peroral administration of 1.0 mg/Kg.; type: functional, Canis lupus familiaris, Artery; method in brief: as §1
Canis familiaris [25] = experiment: Antihypertensive activity in renal hypertensive dogs and maximal fall in mean arterial blood pressure (MABP) was reported at a time duration of 1 hour after peroral administration of 0.2 mg/Kg.; type: functional, Canis lupus familiaris, Artery; method in brief: as §1
Canis familiaris [26] = experiment: Antihypertensive activity in renal hypertensive dogs and fall in heart rate(HR) was reported at a time duration of 3 hour after peroral administration of 1.0 mg/Kg.; type: functional, Canis lupus familiaris; method in brief: as §1
Canis familiaris [27] = experiment: Antihypertensive activity in renal hypertensive dogs and maximal fall in mean arterial blood pressure (MABP) was reported at a time duration of 1 hour after peroral administration of 0.1 mg/Kg.; type: functional, Canis lupus familiaris, Artery; method in brief: as §1
Canis familiaris [28] = experiment: Antihypertensive activity in renal hypertensive dogs and maximal fall in mean arterial blood pressure (MABP) was reported at a time duration of 5 hour after peroral administration of 1.0 mg/Kg.; type: functional, Canis lupus familiaris, Artery; method in brief: as §2
Canis familiaris [29] = experiment: Antihypertensive activity in renal hypertensive dogs and fall in heart rate(HR) was reported at a time duration of 0 hour after peroral administration of 0.3 mg/kg.; type: functional, Canis lupus familiaris; conditions: route oral; method in brief: as §1
Canis familiaris [30] = experiment: Antihypertensive activity in renal hypertensive dogs and fall in heart rate(HR) was reported at a time duration of 5 hour after peroral administration of 1.0 mg/Kg.; type: functional, Canis lupus familiaris; method in brief: as §1
Canis familiaris [31] = experiment: Antihypertensive activity in renal hypertensive dogs and maximal fall in mean arterial blood pressure (MABP) was reported at a time duration of 1 hour after peroral administration of 0.3 mg/Kg.; type: functional, Canis lupus familiaris, Artery; method in brief: as §1
Canis familiaris [32] = experiment: Antihypertensive activity in renal hypertensive dogs and maximal fall in mean arterial blood pressure (MABP) was reported at a time duration of 3 hour after peroral administration of 0.1 mg/Kg; type: functional, Canis lupus familiaris, Artery; method in brief: as §1
Canis familiaris [33] = experiment: Antihypertensive activity in renal hypertensive dogs and fall in heart rate(HR) was reported at a time duration of 0 hour after peroral administration of 0.2 mg/Kg.; type: functional, Canis lupus familiaris; method in brief: as §1
Canis familiaris [34] = experiment: Antihypertensive activity in renal hypertensive dogs and maximal fall in mean arterial blood pressure (MABP) was reported at a time duration of 0 hour after peroral administration of 0.3 mg/Kg.; type: functional, Canis lupus familiaris, Artery; method in brief: as §1
Canis familiaris [35] = experiment: Antihypertensive activity in renal hypertensive dogs and fall in heart rate(HR) was reported at a time duration of 1 hour after peroral administration of 0.3 mg/Kg.; type: functional, Canis lupus familiaris; method in brief: as §1
Canis familiaris [36] = experiment: Antihypertensive activity in renal hypertensive dogs and fall in heart rate(HR) was reported at a time duration of 5 hour after peroral administration of 0.2 mg/Kg.; type: functional, Canis lupus familiaris; method in brief: as §1
Rattus norvegicus [37] = experiment: Diuretic activity was determined in SH rats expressed as K(+) (potassium) excreted in milli equivalents was reported for a duration of 5 hours after administration of a dose of 25 mg/Kg.; type: ADME, organism-based, Urine; conditions: in vivo; method in brief: as §3
Rattus norvegicus [38] = experiment: Antihypertensive activity determined as heart rate in SH rats, was reported at a dose of 25 mg/Kg; type: functional; method in brief: as §3
Rattus norvegicus [39] = experiment: Diuretic activity was determined in SH rats expressed as K(+) (potassium) excreted in milli equivalents was reported for a duration of 5 hours after administration of a dose of 10 mg/Kg.; type: ADME, organism-based, Urine; conditions: in vivo; method in brief: as §3
[40] = Diuretic activity was determined expressed as Na+(sodium) excreted in milli equivalents was reported for a duration of 5 hours after administration of a dose of 10 mg/Kg; type: ADME, Urine; conditions: in vivo; method in brief: as §3
Rattus norvegicus [41] = experiment: Antihypertensive activity in SH rats, and mean arterial blood pressure was reported at a dose of 25 mg/Kg; type: functional, Artery; method in brief: as §3
[42] = Diuretic activity was determined expressed as volume of urine excreted in mL was reported at a dose of 25 mg/Kg; type: ADME; conditions: in vivo; method in brief: as §3
[43] = Diuretic activity was determined expressed as volume of urine excreted in mL was reported at a dose of 10 mg/Kg; type: ADME; conditions: in vivo; method in brief: as §3
Rattus norvegicus [44] = experiment: Antihypertensive activity in SH rats, and mean arterial blood pressure was reported at a dose of 10 mg/Kg; type: functional, Artery; method in brief: as §3
Rattus norvegicus [45] = experiment: Antihypertensive activity determined as heart rate in SH rats, was reported at a dose of 10 mg/Kg; type: functional; method in brief: as §3
[46] = Diuretic activity was determined expressed as Na+(sodium) excreted in milli equivalents was reported for a duration of 5 hours after administration of a dose of 25 mg/Kg; type: ADME, Urine; conditions: in vivo; method in brief: as §3
Rattus norvegicus [47] = experiment: Diuretic activity was determined in SH rats expressed as K(+) (potassium) excreted in milli equivalents was reported for a duration of 5 hours after administration of a dose of 25 mg/Kg; type: ADME, organism-based, Urine; conditions: in vivo; method in brief: as §3

CN(C)/C=N/c1c(Cl)cc(NCc2ccc(N(C)C)cc2Cl)cc1Cl
HR (Canis familiaris [1]): 96 bpm
MABP (Canis familiaris [2]): 152 mmHg
HR (Canis familiaris [3]): 56 bpm
MABP (Canis familiaris [4]): 128 mmHg
MABP (Canis familiaris [5]): 132 mmHg
MABP (Canis familiaris [6]): 147 mmHg
MABP (Canis familiaris [7]): 146 mmHg
MABP (Canis familiaris [8]): 108 mmHg
MABP (Canis familiaris [9]): 114 mmHg
HR (Rattus norvegicus [10]): 310 beats min-1
HR (Canis familiaris [11]): 100 bpm
Diuretic activity (Rattus norvegicus [12]): 22.3 mL
HR (Canis familiaris [13]): 63 bpm
HR (Canis familiaris [14]): 58 bpm
HR (Canis familiaris [15]): 110 bpm
MABP (Rattus norvegicus [16]): 116 mmHg
Diuretic activity (Rattus norvegicus [17]): 1.89 m equiv
HR (Canis familiaris [18]): 60 bpm
MABP (Canis familiaris [19]): 129 mmHg
HR (Canis familiaris [20]): 60 bpm
Diuretic activity (Rattus norvegicus [21]): 0.47 m equiv
HR (Canis familiaris [22]): 113 bpm
HR (Canis familiaris [23]): 120 bpm
MABP (Canis familiaris [24]): 140 mmHg
MABP (Canis familiaris [25]): 123 mmHg
HR (Canis familiaris [26]): 47 bpm
MABP (Canis familiaris [27]): 126 mmHg
MABP (Canis familiaris [28]): 128 mmHg
HR (Canis familiaris [29]): 94 bpm
HR (Canis familiaris [30]): 66 bpm
MABP (Canis familiaris [31]): 111 mmHg
MABP (Canis familiaris [32]): 135 mmHg and 144 mmHg
HR (Canis familiaris [33]): 79 bpm
MABP (Canis familiaris [34]): 148 mmHg
HR (Canis familiaris [35]): 60 bpm
HR (Canis familiaris [36]): 65 bpm

COc1cc(N(C)C)ccc1CNc1cc(Cl)c(/N=C/N(C)C)c(Cl)c1
Diuretic activity (Rattus norvegicus [37]): 0.75 m equiv
HR (Rattus norvegicus [38]): 270 beats min-1
Diuretic activity (Rattus norvegicus [39]): 0.48 m equiv
Diuretic activity [40]: 1.29 m equiv
MABP (Rattus norvegicus [41]): 114 mmHg
Diuretic activity [42]: 22.5 mL
Diuretic activity [43]: 14.8 mL
MABP (Rattus norvegicus [44]): 132 mmHg
HR (Rattus norvegicus [45]): 450 beats min-1
Diuretic activity [46]: 2.16 m equiv

Cc1cc(N(C)C)ccc1CNc1cc(Cl)c(/N=C/N(C)C)c(Cl)c1
HR (Rattus norvegicus [38]): 270 beats min-1
MABP (Rattus norvegicus [41]): 138 mmHg
Diuretic activity (Rattus norvegicus [47]): 0.6 m equiv
Diuretic activity [42]: 25.5 mL
Diuretic activity [46]: 2.59 m equiv
